TRPC4 PAM: positive allosteric modulators of TRPC4, primary screen, cell-based, mouse TRPC4beta, HEK293 mu-opioid, Fluo-4 calcium. AID 2227, 2009. Short transient receptor potential channel 4 (Mus musculus), Q9QUQ5. DAMGO EC20, Fluo-4 Ca2+ flux; stronger effect = higher value. hit rate 0.42% among 310,000. B-score at 10 µM;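 active = B-score of calcium response area above 5 SD of library B-scores, with initial fluorescence ratio within 5 SD of library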
Target sequence (Q9QUQ5 whole entry, looked up): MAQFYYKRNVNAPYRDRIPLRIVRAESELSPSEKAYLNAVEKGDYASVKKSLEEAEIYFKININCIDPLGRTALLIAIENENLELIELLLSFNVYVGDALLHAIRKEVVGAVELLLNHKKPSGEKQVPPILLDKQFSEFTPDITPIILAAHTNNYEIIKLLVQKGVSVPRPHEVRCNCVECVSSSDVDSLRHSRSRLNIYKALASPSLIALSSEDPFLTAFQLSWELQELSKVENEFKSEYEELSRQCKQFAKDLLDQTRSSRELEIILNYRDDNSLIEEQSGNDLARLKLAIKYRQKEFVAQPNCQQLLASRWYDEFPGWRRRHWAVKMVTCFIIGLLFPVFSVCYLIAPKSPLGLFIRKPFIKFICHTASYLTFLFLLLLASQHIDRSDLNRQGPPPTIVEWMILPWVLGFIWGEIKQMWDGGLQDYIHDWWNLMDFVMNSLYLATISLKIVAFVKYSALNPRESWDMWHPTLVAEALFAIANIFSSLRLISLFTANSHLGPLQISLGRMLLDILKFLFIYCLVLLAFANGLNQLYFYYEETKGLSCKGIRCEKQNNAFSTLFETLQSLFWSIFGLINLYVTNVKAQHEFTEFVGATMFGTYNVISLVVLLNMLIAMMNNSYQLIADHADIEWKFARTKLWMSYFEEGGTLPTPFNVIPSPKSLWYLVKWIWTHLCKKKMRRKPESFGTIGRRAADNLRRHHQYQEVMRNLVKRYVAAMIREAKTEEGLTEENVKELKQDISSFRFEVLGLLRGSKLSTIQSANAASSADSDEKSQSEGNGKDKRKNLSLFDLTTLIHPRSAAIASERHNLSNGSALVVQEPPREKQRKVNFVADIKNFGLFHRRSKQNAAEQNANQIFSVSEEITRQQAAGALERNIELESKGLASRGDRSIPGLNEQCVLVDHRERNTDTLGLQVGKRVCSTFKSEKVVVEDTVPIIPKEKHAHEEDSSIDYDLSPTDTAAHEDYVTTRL
TRPC6 activator: mouse TRPC6 channel activators, primary screen, cell-based, HEK293, membrane potential dye; hit rate 0.13% among 310,000; Short transient receptor potential channel 6 (Mus musculus), Q61143; B-score at 10 µM; HEK293-TRPC6 membrane potential dye fluorescence; stronger effect = higher value;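 active = B-score of the integrated fluorescence ratio above library mean plus 3 SD, and starting fluorescence ratio within library mean plus 5 SD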;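 also: higher score means more depolarization so channel activation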
TRPC4 act: activators of mouse TRPC4 channel, primary screen, Fluo4 calcium, HEK293 TRPC4beta/mu-opioid cells; hit rate 0.49% among 310,000; B-score at 10 µM; Short transient receptor potential channel 4 (Mus musculus), Q9QUQ5; AID 2237, 2010; Fluo4 calcium fluorescence; stronger effect = higher value;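 active = B-score above 5 SD of library B-scores, and initial fluorescence ratio not above library mean plus 5 SD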;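 also: positive B-score marks a calcium rise read as TRPC4 activation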
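Assay system: HEK293 stable line with TRPC4beta plus mu-opioid receptor; schedule: 45 min room-temperature Fluo4 loading, 110 s read; technique: kinetic Fluo4 calcium fluorescence; evaluation: integrated baseline-normalised fluorescence ratio, converted to per-well B score; controls: buffer (low) and maximal DAMGO (high)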
TRPC4 block: inhibitors of mouse TRPC4 channel, primary screen, Fluo4 calcium, HEK293 TRPC4beta/mu-opioid cells; DAMGO-evoked Fluo4 calcium flux; stronger effect = lower value; hit rate 0.39% among 300,000; B-score at 10 µM;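 active = B-score over 3 SD under the library average, no early fluorescence shift, positive overall ratio signal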
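Test system – stable TRPC4beta/mu-opioid receptor HEK293 cells · Probe or stimulus – DAMGO, a submaximal dose followed by a maximal one · Dosing – one concentration per compound · Signal – Fluo4 calcium fluorescence by kinetic imaging, 5 s 1 Hz baseline · Evaluation – per-well B score of integrated baseline-normalized Fluo4 ratio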
TRPC6 inh: mouse TRPC6 channel inhibitors, primary screen, cell-based, HEK293, membrane potential dye; Short transient receptor potential channel 6 (Mus musculus), Q61143; ACh-evoked depolarization; stronger effect = lower value; B-score at 10 µM; hit rate 1.1% among 310,000; AID 2553, 2010;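 active = B-score under library mean minus 3 SD, initial fluorescence not abnormally high, positive integrated signal ratio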;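 also: B-score derived from integrated fluorescence ratio over the kinetic read; more negative B-score means stronger inhibition of depolarization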
Yeast superoxide: reduction of superoxide in aged yeast, primary screen, HTS. S. cerevisiae aged cells, superoxide DHE fluorescence; stronger effect = lower value. superoxide response (% of plate mean), % at 10 µM. hit rate 0.18% among 330,000. AID 2690, 2010;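 active = superoxide response under a set limit, about three screen SD below normal, cut at about 65% in these data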;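 also: yeast aged for seven days with compound at 30 °C before DHE staining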
TRPC4 spec 2: mouse TRPC4 off-target activity of TRPC6 inhibitors, second screen | shares compounds with TRPC6 inh | HEK293 TRPC4/MOR, membrane potential dye fluorescence; channel activated by saturating DAMGO dose | inhibition, % at 10 µM | hit rate 42% among 920;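 active = compounds whose fluorescence signal differed from control wells by over 3 SD, either direction, in both duplicate plates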
TRPC4 spec: mouse TRPC4 modulation by TRPC6 hits, confirmation, selectivity assay for TRPC6 inhibitor project, cell-based, HEK293 TRPC4/mu-opioid, membrane potential dye. shares compounds with TRPC6 inh. membrane potential fluorescence. activity change, negative = inhibition, % at 10 µM. hit rate 61% among 920. AID 2777, 2010;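 active = rise or fall in signal beyond 3 SD of buffer-only wells in both replicate plates, either sign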;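 also: integrated kinetic ratio of fluorescence range over baseline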
HEK293 MPD ctr 2-1: nonspecific membrane potential effects, parental HEK293, confirmation, counter-screen for TRPC6 inhibitor project, cell-based, second counter screen; shares compounds with TRPC6 inh; parental HEK293 membrane potential dye fluorescence; maximal acetylcholine challenge after compound addition; signal change vs control, % at 10 µM; hit rate 31% among 920; AID 2779, 2010;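 active = membrane potential signal moving either way by over 3 SD of the maximum-effect control, in both duplicate plates, meaning non-specific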
HEK293 MPD ctr-1: membrane potential modulation in parental HEK293, confirmation, counter-screen for TRPC6 inhibitor project, cell-based; shares compounds with TRPC6 inh; parental HEK293 membrane potential dye fluorescence; membrane potential signal change, % at 10 µM; hit rate 60% among 920;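 active = membrane potential signal shifting up or down by more than 3 SD of buffer-only wells, on both duplicate plates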
HEK293 MPD ctr-2: parental HEK293 membrane potential modulation, confirmation, counter-screen for TRPC6 modulator project, cell-based. shares compounds with TRPC6 inh. membrane potential dye fluorescence. membrane potential signal change, % at 10 µM. hit rate 51% among 2,400;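 active = membrane potential signal moves up or down beyond 5 SD from buffer-only wells, on both duplicate plates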
HEK293 MPD ctr 2-2: parental HEK293 nonspecific activity of TRPC6 modulators, second screen; shares compounds with TRPC6 inh; inhibition, % at 10 µM; hit rate 14% among 2,400; AID 488926; membrane potential dye fluorescence; after compound, maximal acetylcholine stimulation;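 active = membrane potential signal drops by more than 5 SD from the mean control signal, in both duplicate plates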
TRPC4/MOR mod: TRPC4 modulation by TRPC6 hit compounds, confirmation, selectivity assay for TRPC6 modulator project, cell-based, HEK293 TRPC4/mu-opioid, membrane potential dye, mouse. membrane potential fluorescence. shares compounds with TRPC6 inh. AID 488927, 2010. hit rate 69% among 2,400. percent change from control (negative = decrease, positive = increase), % at 10 µM;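 active = membrane potential signal moved up or down beyond 5 SD of buffer control wells, in both duplicate plates, actives on both sides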
TRPC4 ctr inh 2: mouse TRPC4 off-target activity of TRPC6 modulators, second screen; shares compounds with TRPC6 inh; HEK293 TRPC4/mu-opioid, membrane potential dye fluorescence; stimulated with maximal-effect DAMGO; inhibition, % at 10 µM; hit rate 55% among 2,400;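 active = drop in membrane potential signal beyond 5 SD of the control wells in both duplicate plates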;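 also: TRPC4 counter screen for TRPC6 hits run under conditions tuned for TRPC6 not TRPC4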
TRPC6 inh conf: mouse TRPC6 channel inhibitors, confirmation, HEK293 cells, membrane potential dye, duplicate. ACh-evoked depolarization. shares compounds with TRPC6 inh. inhibition, % at 10 µM. AID 488960, 2010. hit rate 43% among 3,300;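 active = fluorescence ratio falls more than 5 SD below the full-stimulation control mean, in both duplicate runs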;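 also: integrated fluorescence ratio of peak minus minimum over baseline after agonist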
TRPC6 act confirm: mouse TRPC6 channel activators, confirmation, HEK293 cells, membrane potential dye, duplicate. shares compounds with TRPC6 inh. HEK293-TRPC6 membrane potential dye fluorescence, FDSS. activation, % at 10 µM. hit rate 11% among 2,800;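 active = ratio signal rise beyond 5 SD above unstimulated control wells' mean, seen in both duplicate runs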
Hits are given with their value; 0 = inactive; - = no result shown; + = active, no number. Rows were chosen to be rich in hits. Some 2.3% of all compounds tested hit in one or more screens of this group.

SMILES	TRPC4 PAM	TRPC6 activator	TRPC4 act	TRPC4 block	TRPC6 inh	Yeast superoxide	HEK293 MPD ctr-2	HEK293 MPD ctr 2-2	TRPC4/MOR mod	TRPC4 ctr inh 2	TRPC6 inh conf	TRPC6 act confirm	others
Cc1ccc2c(c1)c1c(n2CC(O)CN2CCC(C)CC2)CCCC1 (stereo not given)	0	0	0	0	-5.8	0	0	0	12%	54%	40%	0
CCOC(=O)/C(=C/C=C1\Sc2cc(C)c(C)cc2N1CC)C(C)=O	0	0	0	0	-5	-	+	+	282%	52%	0	-
O=C(c1ccc(S(=O)(=O)N2CCCCC2)cc1)N1CCCC(C(F)(F)F)C1 (stereo not given)	0	0	0	0	0	0	-	-	-	-	-	-
Oc1ccccc1/C=N/Nc1cc(N2CCCC2)nc(N2CCCC2)n1	0	0	0	0	-5.2	0	0	0	16%	0	0	-
CCCC[n+]1c2ccccc2cc2ccccc21	0	0	0	-5	-6.28	0	-169.5%	0	-100.5%	73.5%	55.5%	0
O=C(NC1(C(F)(F)F)NC(=O)N(CCc2ccccc2)C1=O)C1CC1 (stereo not given)	0	0	0	0	0	0	-	-	-	-	-	-
CSc1nc(-c2ccc(Cl)cc2Cl)[nH]c(=O)c1C#N	0	13	0	0	0	0	0	0	12%	0	0	0
COc1ccc(-n2c(NCCN(C)C)nc3sc4c(c3c2=O)CCCCC4)cc1	0	0	0	0	-7.5	0	-	-	-	-	0	0	TRPC4 spec 2=0;TRPC4 spec=0;HEK293 MPD ctr 2-1=0;HEK293 MPD ctr-1=0
O=C(CNC(=O)c1cccs1)NCC(=O)OCc1ccc(F)cc1	0	0	0	0	0	0	-	-	-	-	-	-
S=C(NCCCc1ccccc1)NCc1ccccc1	0	0	0	0	0	0	-	-	-	-	-	-
CCCCN(C)CCNC(=O)c1nn(-c2ccc(OC)cc2)c(=O)c2c1c1ccccc1n2C	0	0	0	0	-5.7	0	0	0	-16%	68%	0	0
CSc1nnc([C@H](Cc2c[nH]c3ccccc23)NC(=O)OC(C)(C)C)o1	0	0	0	0	0	0	-	-	-	-	-	-
Cc1sc2ncnc(NCC3(N4CCOCC4)CCCCC3)c2c1C	0	0	0	0	0	0	-	-	-	-	-	-
Cc1ccccc1C(=O)N1CCC(C(=O)NC2CCCCC2)CC1	0	0	0	0	0	0	-	-	-	-	-	-
CSc1ccc2c(c1)N(CCC1CCCCN1C)c1ccccc1S2 (stereo not given)	0	0	0	0	-6	0	0	59%	0	85%	67%	0
COc1ccc(C(=O)/C=C/c2cc(OC)c(O)c(OC)c2)c(F)c1	0	17.7	0	0	0	0	287.5%	0	54.5%	0	0	108.5%
OCCn1c(-c2ccc(F)cc2)csc1=Nc1ccccc1	0	0	0	0	-7.5	0	120%	0	12%	31%	74%	-
CCCCN(C)CCCNC(=O)CN1C(=O)COc2ccc(S(=O)(=O)N3CCOCC3)cc21	0	0	0	0	-5.4	0	0	0	0	0	0	0
O=C(NCc1ccccn1)C1CC(c2ccccc2O)=NO1 (stereo not given)	0	0	0	0	-5.4	0	0	0	0	0	0	0
COc1ccc(Nc2nc(N3CCN(S(C)(=O)=O)CC3)nc3ccccc23)c(OC)c1	0	0	0	0	0	0	-	-	-	-	-	-
CN(C)C(=O)Cn1nc(-c2ccccc2)c2ccccc2c1=O	0	0	0	0	0	0	-	-	-	-	-	-
Cc1nnc(NC(=O)CSc2nnc(CCc3nc4ccccc4[nH]3)n2C)s1	0	14.4	0	0	0	0	261.0%	0	40.5%	0	0	108.5%
COc1ccccc1CC(=O)NC1CCCCCC1	0	0	0	0	0	0	-	-	-	-	-	-
Cc1cc(N2CCN(C)CC2)nc2ccc(NC(=O)c3ccc(Br)o3)cc12	0	0	0	0	-6.27	0	-100.0%	0	0	80.0%	67.0%	0
CSCCC(NC(=O)c1cccc(S(=O)(=O)N2CCOCC2)c1)C(=O)Nc1ccc(F)cc1 (stereo not given)	0	0	0	0	0	0	-	-	-	-	-	-
